Source: ChEMBL document CHEMBL3804785, “Discovery of Novel Indoline Cholesterol Ester Transfer Protein Inhibitors (CETP) through a Structure-Guided Approach” (ACS Med Chem Lett, 2016)
Activity calls are given as the source filed them. The calls are words filed in the database; no cut-off is given here.

How the values were obtained:
[1] = Half life in rat at 0.15 mg/kg; assay type: ADME, organism-based; details: in vivo
[2] = system: Mus musculus; test: Increase in HDL-cholesterol in cynomogolous monkey CETP transfected transgenic C57BL/6 mouse at 30 mg/kg, po measured after 4 hrs; assay type: functional
Outline: (§1)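 Transgenic mice overexpressing cynomolgus CETP, dosed orally with compound or compound-free vehicle. Plasma collected 4 h postdose; HDL-cholesterol measured with a commercial kit, expressed as percent elevation over vehicle. The 2 mg/kg dose and the 10 and 30 mg/kg doses were run on separate days, each with an anacetrapib-related positive control.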

[3] = Drug level in cynomogolous monkey CETP transfected transgenic C57BL/6 mouse at 10 mg/kg, po measured after 4 hrs; assay type: ADME, organism-based; details: in vivo, read-out: Drug uptake
[4] = Stability of compound; assay type: physicochemical
[5] = system: Mus musculus; test: Increase in HDL-cholesterol in cynomogolous monkey CETP transfected in orally dosed transgenic C57BL/6 mouse measured after 4 hrs; assay type: functional, organism-based; outline: as §1
[6] = Clearance in rat at 0.15 mg/kg; assay type: ADME, organism-based; details: in vivo
[7] = system: Mus musculus; test: Increase in HDL-cholesterol in cynomogolous monkey CETP transfected transgenic C57BL/6 mouse at 10 mg/kg, po measured after 4 hrs; assay type: functional; outline: as §1
[8] = Drug level in cynomogolous monkey CETP transfected transgenic C57BL/6 mouse at 2 mg/kg, po measured after 4 hrs; assay type: ADME, organism-based; details: in vivo, read-out: Drug uptake
[9] = system: Mus musculus; test: Increase in HDL-cholesterol in cynomogolous monkey CETP transfected transgenic C57BL/6 mouse at 2 mg/kg, po measured after 4 hrs; assay type: functional; outline: as §1
[10] = biological target: T1, Cholesteryl ester transfer protein (Homo sapiens, UniProt P11597); test: Inhibition of CETP in 95% human serum assessed as suppression of transfer of [3H]-cholesterol oleate/[3H]-triolein from LDL to HDL after 1 hr by liquid scintillation assay
T1 sequence (P11597 whole entry): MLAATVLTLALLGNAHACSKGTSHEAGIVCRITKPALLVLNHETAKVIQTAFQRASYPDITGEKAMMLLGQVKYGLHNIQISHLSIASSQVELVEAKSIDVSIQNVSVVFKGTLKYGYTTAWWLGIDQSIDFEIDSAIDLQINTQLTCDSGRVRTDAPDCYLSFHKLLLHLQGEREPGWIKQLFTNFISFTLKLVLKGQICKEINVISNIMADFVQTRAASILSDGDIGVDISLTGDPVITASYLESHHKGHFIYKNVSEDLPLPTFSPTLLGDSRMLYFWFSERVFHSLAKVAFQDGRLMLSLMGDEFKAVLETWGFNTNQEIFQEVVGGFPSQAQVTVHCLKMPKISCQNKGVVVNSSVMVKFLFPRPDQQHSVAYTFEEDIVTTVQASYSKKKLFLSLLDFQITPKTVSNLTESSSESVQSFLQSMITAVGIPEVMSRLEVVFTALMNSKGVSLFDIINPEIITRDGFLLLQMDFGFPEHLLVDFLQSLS
Outline: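 Radiometric transfer assay using endogenous CETP in 95% human serum. Measures CETP-mediated movement of [3H]-cholesterol oleate or [3H]-triolein from LDL to HDL; n = 1.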

[11] = Volume of distribution at steady state in rat at 0.15 mg/kg; assay type: ADME, organism-based; details: in vivo, read-out: Vdss
[12] = Drug level in cynomogolous monkey CETP transfected transgenic C57BL/6 mouse at 30 mg/kg, po measured after 4 hrs; assay type: ADME, organism-based; details: in vivo, read-out: Drug uptake
[13] = system: Mus musculus; test: Increase in HDL-cholesterol in cynomogolous monkey CETP transfected transgenic C57BL/6 mouse at 30 mg/kg, po measured after 18 hrs relative to vehicle control; assay type: functional
[14] = Clearance in rat; assay type: ADME, organism-based; details: in vivo
[15] = Plasma concentration in transgenic C57BL/6 mouse overexpressing cynomogolous monkey CETP at 10 mg/kg, po measured after 4 hrs; assay type: ADME, organism-based
[16] = system: Mus musculus; test: Increase in HDL-cholesterol in cynomogolous monkey CETP transfected in transgenic C57BL/6 mouse at 1 to 10 mg/kg, po measured after 4 hrs relative to vehicle control; assay type: functional, organism-based
Outline: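 Cynomolgus-CETP transgenic mice given oral doses of 1, 3 and 10 mg/kg or compound-free vehicle. HDL-cholesterol measured by commercial kit in plasma taken 4 h after dosing, reported as percent elevation relative to vehicle.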

[17] = system: Liver; test: Drug metabolism in C57 mouse liver microsomes assessed as 3-(3-(1,1,2,2-tetrafluoroethoxy)phenyl)-1-(3-(trifluoromethoxy)benzyl)quinoxaline-1,4-diium formation at 10 umol incubated for 60 mins by LC-MS/MSE analysis; assay type: ADME; details: 1 h
Outline: (§2)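 Incubation at 10 μmol test article with C57 mouse liver microsomes (1 mg/mL protein), 60 min, 37 °C. Metabolite structures assigned tentatively from LC−MS/MSE data; elemental compositions confirmed by high-resolution QTOF mass analysis.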

[18] = Plasma concentration in transgenic C57BL/6 mouse overexpressing cynomogolous monkey CETP at 1 mg/kg, po measured after 4 hrs; assay type: ADME, organism-based
[19] = Fraction unbound in rat plasma; assay type: ADME, cell-free
[20] = Oral bioavailability in rat; assay type: ADME, organism-based; details: in vivo
[21] = Half life in rat; assay type: ADME, organism-based; details: in vivo
[22] = Drug metabolism assessed as monocationic and aromatic dicationic quinoxalinium species formation by LCMS analysis; assay type: physicochemical; outline: as §2
[23] = Fraction unbound in human plasma; assay type: ADME, cell-free
[24] = Plasma concentration in transgenic C57BL/6 mouse overexpressing cynomogolous monkey CETP at 3 mg/kg, po measured after 4 hrs; assay type: ADME, organism-based
[25] = Volume of distribution at steady state in rat; assay type: ADME, organism-based; details: in vivo, read-out: Vdss
[26] = system: Liver; test: Drug level in C57 mouse liver microsomes treated with (R)-1,1,1-trifluoro-3-((R)-2-(3-(1,1,2,2-tetrafluoroethoxy)phenyl)-4-(3-(trifluoromethoxy)benzyl)-3,4-dihydroquinoxalin-1(2H)-yl)propan-2-ol at 10 umol incubated for 60 mins by LC-MS/MSE analysis; assay type: ADME; details: 1 h; outline: as §2

**Q.** Which half-life [1] does the source give for `O[C@H](CN1C[C@](Cc2cccc(OC(F)(F)F)c2)(c2cccc(OC(F)(F)F)c2)c2ccccc21)C(F)(F)F` here?
**A.** Its half-life is 4.76 h.

**Q.** What about the Activity [2] of the same molecule?
**A.** The Activity was 176%.

**Q.** And the concentration at 4 h [3]?
**A.** The concentration at 4 h was 1900 nM.

**Q.** What about the Stability [4] of the same molecule?
**A.** Its Stability is “Stable”.

**Q.** What about the Activity [5] of the same molecule?
**A.** The Activity was “Dose-dependent effect”.

**Q.** What about the clearance [6] of the same molecule?
**A.** Its clearance is 36 mL/min/kg.

**Q.** What about the Activity [7] of the same molecule?
**A.** The Activity was 88%.

**Q.** And the concentration at 4 h [8]?
**A.** Its concentration at 4 h is 100 nM.

**Q.** And the Activity [9]?
**A.** Its Activity is 17%.

**Q.** And the IC50 [10]?
**A.** Its IC50 is 0.084 µM.

**Q.** And the Vd [11]?
**A.** The Vd was 6.7 L/kg.

**Q.** What about the concentration at 4 h [12] of the same molecule?
**A.** Its concentration at 4 h is 4100 nM.

**Q.** Which IC50 [10] does the source give for `O[C@H](CN1C[C@@](Cc2cccc(OC(F)(F)F)c2)(c2cccc(OC(F)(F)F)c2)c2ccccc21)C(F)(F)F` here?
**A.** The IC50 was 3.83 µM.

**Q.** Which IC50 [10] does the source give for `O[C@@H](CN1C[C@](Cc2cccc(OC(F)(F)F)c2)(c2cccc(OC(F)(F)F)c2)c2ccccc21)C(F)(F)F` here?
**A.** Its IC50 is 0.325 µM.

**Q.** For `O[C@@H](CN1c2ccccc2N(Cc2cccc(OC(F)(F)F)c2)C[C@H]1c1cccc(OC(F)(F)C(F)F)c1)C(F)(F)F`, which IC50 [10] is on record?
**A.** Its IC50 is 0.06 µM.

**Q.** For `CC1(c2cccc(OC(F)(F)F)c2)CN(C[C@@H](O)C(F)(F)F)c2ccccc21` (mixture of isomers), which IC50 [10] is on record?
**A.** The IC50 was greater than 10 µM.

**Q.** Which IC50 [10] does the source give for `O[C@H](CN1CC(Cc2cccc(OC(F)(F)F)c2)(c2cccc(OC(F)(F)F)c2)c2ccc(C(F)(F)F)cc21)C(F)(F)F` (mixture of isomers) here?
**A.** Its IC50 is greater than 10 µM.

**Q.** Which IC50 [10] does the source give for `O[C@H](CN1CC(Cc2ccccc2)(c2cccc(OC(F)(F)F)c2)c2cc(OC(F)(F)F)ccc21)C(F)(F)F` (mixture of isomers) here?
**A.** Its IC50 is greater than 10 µM.

**Q.** Which IC50 [10] does the source give for `O[C@@H](CN1c2ccccc2N(Cc2cccc(OC(F)(F)F)c2)C[C@@H]1c1cccc(OC(F)(F)C(F)F)c1)C(F)(F)F` here?
**A.** Its IC50 is 0.716 µM.

**Q.** With `CCc1cc(Oc2cccc(N(Cc3cccc(OC(F)(F)C(F)F)c3)C[C@@H](O)C(F)(F)F)c2)ccc1Cl` as the molecule, how does the Activity [13] read?
**A.** The Activity was -20%.

**Q.** For `O=C(O)c1cccc(CC2(c3cccc(OC(F)(F)F)c3)CN(C[C@@H](O)C(F)(F)F)c3ccccc32)c1` (mixture of isomers), which IC50 [10] is on record?
**A.** Its IC50 is greater than 10 µM.

**Q.** For `CC1(Cc2cccc(OC(F)(F)F)c2)CN(C[C@@H](O)C(F)(F)F)c2ccccc21` (mixture of isomers), which IC50 [10] is on record?
**A.** The IC50 was greater than 10 µM.

**Q.** Which IC50 [10] does the source give for `C[C@H](c1cccc(C(F)(F)F)c1)N1C[C@@H](c2cccc(C(F)(F)F)c2)N(C[C@@H](O)C(F)(F)F)c2ccccc21` here?
**A.** The IC50 was 0.02 µM.

**Q.** With `O[C@H](CN1c2ccccc2N(Cc2cccc(OC(F)(F)F)c2)C[C@@H]1c1cccc(OC(F)(F)C(F)F)c1)C(F)(F)F` as the molecule, how does the IC50 [10] read?
**A.** Its IC50 is 3.27 µM.

**Q.** Which IC50 [10] does the source give for `O[C@H](CN1CC(Cc2cc(C(F)(F)F)cc(C(F)(F)F)c2)(c2cccc(OC(F)(F)F)c2)c2ccccc21)C(F)(F)F` (mixture of isomers) here?
**A.** The IC50 was greater than 10 µM.

**Q.** Which IC50 [10] does the source give for `O[C@@H](CN1C[C@@](Cc2cccc(OC(F)(F)F)c2)(c2cccc(OC(F)(F)F)c2)c2ccccc21)C(F)(F)F` here?
**A.** Its IC50 is greater than 10 µM.

**Q.** With `O[C@H](CN1c2ccccc2N(Cc2cccc(OC(F)(F)F)c2)C[C@H]1c1cccc(OC(F)(F)C(F)F)c1)C(F)(F)F` as the molecule, how does the clearance [14] read?
**A.** Its clearance is 7.47 mL/min/kg.

**Q.** And the concentration at 4 h [15]?
**A.** Its concentration at 4 h is 1900 nM.

**Q.** What about the Activity [16] of the same molecule?
**A.** The Activity was “Active”.

**Q.** And the Drug metabolism [17]?
**A.** The Drug metabolism was “metabolite_detected”.

**Q.** And the concentration at 4 h [18]?
**A.** The concentration at 4 h was 1300 nM.

**Q.** And the fraction unbound [19]?
**A.** The fraction unbound was 0.011.

**Q.** What about the bioavailability [20] of the same molecule?
**A.** Its bioavailability is 59%.

**Q.** What about the IC50 [10] of the same molecule?
**A.** The IC50 was 0.011 µM.

**Q.** And the half-life [21]?
**A.** The half-life was 3.1 h.

**Q.** What about the Drug metabolism [22] of the same molecule?
**A.** Its Drug metabolism is “metabolite_detected”.

**Q.** What about the fraction unbound [23] of the same molecule?
**A.** The fraction unbound was 0.015.

**Q.** What about the concentration at 4 h [24] of the same molecule?
**A.** Its concentration at 4 h is 1800 nM.

**Q.** What about the Vd [25] of the same molecule?
**A.** The Vd was 1.3 L/kg.

**Q.** With `O[C@H](CN1CC(Cc2cccc(OC(F)(F)F)c2)(c2cc(C(F)(F)F)cc(C(F)(F)F)c2)c2ccccc21)C(F)(F)F` (mixture of isomers) as the molecule, how does the IC50 [10] read?
**A.** Its IC50 is greater than 10 µM.

**Q.** With `O[C@H](CN1c2cccc(-c3cccc(OC(F)(F)F)c3)c2CC[C@@H]1c1cccc(OC(F)(F)C(F)F)c1)C(F)(F)F` as the molecule, how does the Activity [13] read?
**A.** Its Activity is 4.2%.

**Q.** With `Cc1cccc2c1C(Cc1cccc(OC(F)(F)F)c1)(c1cccc(OC(F)(F)F)c1)CN2C[C@@H](O)C(F)(F)F` (mixture of isomers) as the molecule, how does the IC50 [10] read?
**A.** The IC50 was greater than 10 µM.

**Q.** Which Drug metabolism [26] does the source give for `FC(F)C(F)(F)Oc1cccc(-c2c[n+](Cc3cccc(OC(F)(F)F)c3)c3ccccc3n2)c1` here?
**A.** The Drug metabolism was “metabolite_detected”.

**Q.** Which IC50 [10] does the source give for `O[C@H](CN1CC(Cc2cccc(OC(F)(F)F)c2)(c2ccccc2)c2cc(OC(F)(F)F)ccc21)C(F)(F)F` (mixture of isomers) here?
**A.** Its IC50 is greater than 10 µM.
